Laboratory results from ChEMBL document CHEMBL1649157, “Intracellular activity of antibiotics against Staphylococcus aureus in a mouse peritonitis model” (Antimicrob Agents Chemother, 2009).
Calls of active or inactive are those of the source.

Assays:
[1] = test system: Staphylococcus aureus; assay: Antibacterial activity against Staphylococcus aureus E19977 by Etest; assay type: functional
[2] = test system: Staphylococcus aureus; assay: Antibacterial activity against Staphylococcus aureus E19977 infected in NMRI mouse assessed as log reduction in intracellular bacterial cfu in peritoneum at 200 mg/kg, sc administered 2 hrs after infection measured after 4 hrs; assay type: functional, organism-based; parameters: dose 200 mg/kg
How it was run: (§1)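 Dose–response in i.p.-infected NMRI mice (mucin adjuvant). Single doses of 200, 60, 30, 20 or 10 mg/kg were given 2 h after inoculation, with 4–16 mice per group. Peritoneal wash was sampled 4 h later and split by lysostaphin/centrifugation into total, extra- and intracellular counts, then expressed as Δlog10 CFU/ml against log dose. Vehicle controls were plotted as 0.3 mg/kg. Hill fit (variable slope); static dose interpolated.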

[3] = test system: Serum; assay: Protein binding in human serum at 1000 mg, po; assay type: ADME, organism-based; settings: in vivo
[4] = test system: Staphylococcus aureus; assay: Antibacterial activity against Staphylococcus aureus E19977 infected in NMRI mouse assessed as log reduction in bacterial cfu in peritoneum at 60 mg/kg, sc administered as single dose 2 hrs after infection measured after 4 hrs; assay type: functional, organism-based; parameters: dose 60 mg/kg
How it was run: (§2)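 NMRI mice were infected i.p. with S. aureus E19977 in 5% mucin. A single dose (60 mg/kg or 10 mg/kg) was given 1, 2 or 3 h after inoculation, four mice per group. Peritoneal wash was sampled after 4 h of treatment and separated into total, extracellular and intracellular counts by lysostaphin/centrifugation. Δlog10 CFU/ml was calculated against vehicle-treated mice infected for the same time (5, 6 or 7 h).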

[5] = test system: Staphylococcus aureus; assay: Bactericidal activity against Staphylococcus aureus E19977 assessed as log reduction in cfu at 2 mg/liter after 24 hrs by time-kill study; assay type: functional, organism-based
How it was run: (§3)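 In vitro kinetic model simulating antibiotic elimination without inoculum change. Exponential-phase E19977 was added at a final 10^6.3 CFU/ml. Starting drug concentration matched the human free peak, with the human half-life simulated. Samples were plated on 5% blood agar at 0, 2, 4, 6, 8, 12 and 24 h, with growth controls in each run. Results are shown as mean and range, n = 2.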

[6] = test system: Staphylococcus aureus; assay: Bactericidal activity against Staphylococcus aureus E19977 assessed as log reduction in cfu at 2 mg/liter after 12 hrs by time-kill study; assay type: functional
How it was run: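 Clinical bacteremia isolate (penicillin-resistant, methicillin-susceptible). Exponential-phase bacteria were placed in an in vitro kinetic model that simulates drug elimination without changing the inoculum. The starting drug level matched the human free peak serum concentration after a single dose, with simulated human elimination half-life. Samples were taken at 0, 2, 4, 6, 8, 12 and 24 h, with growth controls in each run.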

[7] = test system: Staphylococcus aureus; assay: Antibacterial activity against Staphylococcus aureus E19977 infected in NMRI mouse assessed as log reduction in intracellular bacterial cfu in peritoneum at 200 mg/kg, sc administered as single dose 2 hrs after infection measured between 4 to 19 hrs; assay type: functional, organism-based; parameters: dose 200 mg/kg
How it was run: (§4)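 NMRI mice were infected i.p. and given one or three doses (every 8 h), starting 2 h post-inoculation, at 200 mg/kg or 60 mg/kg, four mice per group. Peritoneal washes were sampled over 19 h of treatment. Total, extracellular and intracellular CFU/ml (lysostaphin separation) were compared with the pretreatment level; mean ± range, n = 2. Untreated controls were sampled only at 6 h of infection.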

[8] = test system: Staphylococcus aureus; assay: Antibacterial activity against Staphylococcus aureus E19977 infected in NMRI mouse assessed as log reduction in extracellular bacterial cfu in peritoneum at 60 mg/kg, sc administered as single dose 2 hrs after infection measured after 4 hrs; assay type: functional, organism-based; parameters: dose 60 mg/kg; how it was run: as §2
[9] = test system: Staphylococcus aureus; assay: Bactericidal activity against Staphylococcus aureus E19977 assessed as log reduction in cfu at 20 mg/liter after 24 hrs by time-kill study; assay type: functional, organism-based; how it was run: as §3
[10] = test system: Staphylococcus aureus; assay: Antibacterial activity against Staphylococcus aureus E19977 infected in NMRI mouse assessed as log reduction in intracellular bacterial cfu in peritoneum at 60 mg/kg, sc administered as single dose 3 hrs after infection measured after 4 hrs; assay type: functional, organism-based; parameters: dose 60 mg/kg; how it was run: as §2
[11] = test system: Staphylococcus aureus; assay: Antibacterial activity against Staphylococcus aureus E19977 infected in NMRI mouse assessed as log reduction in extracellular bacterial cfu in peritoneum at 60 mg/kg, sc administered as single dose 3 hrs after infection measured after 4 hrs; assay type: functional, organism-based; parameters: dose 60 mg/kg; how it was run: as §2
[12] = Half life in human at 1000 mg, po; assay type: ADME, organism-based; settings: in vivo
[13] = test system: Staphylococcus aureus; assay: Bactericidal activity against Staphylococcus aureus E19977 assessed as log reduction in cfu at 0.5 mg/liter after 24 hrs by time-kill study; assay type: functional, organism-based; how it was run: as §3
[14] = test system: Staphylococcus aureus; assay: Bactericidal activity against Staphylococcus aureus E19977 assessed as log reduction in cfu at 1.5 mg/liter after 24 hrs by time-kill study; assay type: functional, organism-based; how it was run: as §3
[15] = test system: Staphylococcus aureus; assay: Antibacterial activity against Staphylococcus aureus E19977 infected in NMRI mouse assessed as log reduction in bacterial cfu in peritoneum at 60 mg/kg, sc administered as single dose 1 hr after infection measured after 4 hrs; assay type: functional, organism-based; parameters: dose 60 mg/kg; how it was run: as §2
[16] = test system: Staphylococcus aureus; assay: Antibacterial activity against Staphylococcus aureus E19977 infected in NMRI mouse assessed as log reduction in extracellular bacterial cfu in peritoneum at 10 to 200 mg/kg, sc administered 2 hrs after infection measured after 4 hrs; assay type: functional, organism-based; how it was run: as §1
[17] = test system: Staphylococcus aureus; assay: Antibacterial activity against Staphylococcus aureus E19977 infected in NMRI mouse assessed as log reduction in bacterial cfu in peritoneum at 60 mg/kg, sc administered as single dose 2 hrs after infection measured within 4 hrs; assay type: functional; settings: route subcutaneous
How it was run: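 Female NMRI mice were infected i.p. with S. aureus E19977 (10^7.7 CFU/ml, 0.5 ml, 5% mucin). They were treated 2 h post-inoculation with a single 60 mg/kg dose and sampled after 4 h of treatment. Peritoneal-wash CFU were plated on blood agar. Δlog10 CFU/ml was calculated against vehicle-treated controls with the same infection duration.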

[18] = test system: Staphylococcus aureus; assay: Antibacterial activity against Staphylococcus aureus E19977 infected in NMRI mouse assessed as log reduction in intracellular bacterial cfu in peritoneum at 60 mg/kg, sc administered as single dose 1 hr after infection measured after 4 hrs; assay type: functional, organism-based; parameters: dose 60 mg/kg; how it was run: as §2
[19] = test system: Staphylococcus aureus; assay: Antibacterial activity against Staphylococcus aureus E19977 infected in NMRI mouse assessed as log reduction in intracellular bacterial cfu in peritoneum at 200 mg/kg, sc administered 2 hrs after infection evry 8 hrs as three-dose regimen measured after 19 hrs; assay type: functional, organism-based; parameters: dose 200 mg/kg; how it was run: as §4
[20] = test system: Staphylococcus aureus; assay: Antibacterial activity against Staphylococcus aureus E19977 infected in NMRI mouse assessed as log reduction in intracellular bacterial cfu in peritoneum at 60 mg/kg, sc administered as single dose 2 hrs after infection measured after 4 hrs; assay type: functional, organism-based; parameters: dose 60 mg/kg; how it was run: as §2
[21] = test system: Staphylococcus aureus; assay: Antibacterial activity against Staphylococcus aureus E19977 infected in NMRI mouse assessed as log reduction in bacterial cfu in peritoneum at 200 mg/kg, sc administered as single dose 2 hrs after infection measured between 4 to 19 hrs; assay type: functional; settings: route subcutaneous
How it was run: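 Female outbred NMRI mice (25 to 30 g) were infected i.p. with 0.5 ml of 10^7.7 CFU/ml S. aureus E19977 in 5% (wt/vol) mucin. The first dose was given 2 h after inoculation, either once or as three doses every 8 h, with four mice per group. Mice were euthanized 19 h after treatment onset and washed peritoneally with 2.0 ml saline. Total CFU were counted by duplicate spotting of 10-fold dilutions on 5% blood agar.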

[22] = test system: Staphylococcus aureus; assay: Antibacterial activity against Staphylococcus aureus E19977 infected in NMRI mouse assessed as log reduction in extracellular bacterial cfu in peritoneum at 60 mg/kg, sc administered as single dose 1 hr after infection measured after 4 hrs; assay type: functional, organism-based; parameters: dose 60 mg/kg; how it was run: as §2

Cc1onc(-c2c(Cl)cccc2Cl)c1C(=O)N[C@@H]1C(=O)N2[C@@H]1SC(C)(C)[C@@H]2C(=O)O [DICLOXACILLIN]
<1: FC [17] | FC [21]
0.5 µg/mL: MIC [1]
1 h: half-life [12]
active: Activity [15] | Activity [16] Dose-dependent effect | Activity [18] | Activity [20] | Activity [22]
inactive: Activity [2] | Activity [4] | Activity [5] | Activity [7] | Activity [8] | Activity [9] | Activity [10] | Activity [11] | Activity [13] | Activity [14] | Activity [19]
2: FC [6]
95%: Activity [3]
